The values that follow come from ChEMBL document CHEMBL1134663, “Investigation of 5-nitrofuran derivatives: synthesis, antibacterial activity, and quantitative structure-activity relationships” (J Med Chem, 2001).

Each structure is given as a SMILES string.

One experiment has as its system Caulobacter vibrioides. The experiment can be described thus: Compound was tested against gram-negative Caulobacter crescentus, strain NA 1000 bacteria. The note with it: read-out: Log 1/IC50 (converted). In kind it is functional, organism-based. The gist of the method:
(§1)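 Sequential broth macrodilution. S. aureus was grown in TSB at 37 °C and C. crescentus in PYE (peptone, yeast extract, 0.8 mM MgSO4, 0.5 mM CaCl2) at 30 °C. Inoculum was an 8 h exponential culture diluted to about 2 × 10^5 bacteria/mL and added 1:1 to 2-fold serial dilutions. Incubation was 12 h (S. aureus) or 20 h (C. crescentus). Growth was read at A600, and the 50% growth inhibition concentration is reported as log(1/IC50), µmol/mL.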

The subject of another experiment is Staphylococcus aureus. Put plainly: Activity against gram-positive Staphylococcus aureus strain ATCC 25923 bacteria. In kind it is functional, organism-based. To be noted: read-out: Log 1/IC50 (converted). The gist of the method:
as §1

Consider `N#Cc1ccc2c(c1)C(=O)/C(=C/c1ccc([N+](=O)[O-])o1)O2`, for which the IC50 in the experiment on Caulobacter vibrioides was 4.57 mM; in the experiment with Staphylococcus aureus, 3.16 mM. `CC(=O)Oc1ccc(Cl)cc1C(=O)/C=C/c1ccc([N+](=O)[O-])o1`: the IC50 was 50.1 mM with Caulobacter vibrioides and 10 mM in the experiment with Staphylococcus aureus. Take `CCc1ccc(OC(C)=O)c(C(=O)/C=C/c2ccc([N+](=O)[O-])o2)c1`: the IC50 with Staphylococcus aureus was 3.98 mM. With `COc1ccc2c(c1)C(=O)/C(=C/c1ccc([N+](=O)[O-])o1)O2`, the IC50 with Caulobacter vibrioides was 1.05 mM; in the experiment with Staphylococcus aureus, 0.151 mM. With `O=C(/C=C/c1ccc([N+](=O)[O-])o1)c1cc(Cl)ccc1O`, in the experiment with Staphylococcus aureus, the IC50 is 11.7 mM. Turning to `CCc1ccc(O)c(C(=O)/C=C/c2ccc([N+](=O)[O-])o2)c1`, the IC50 in the experiment on Staphylococcus aureus was 15.8 mM. For `Cc1ccc2c(c1)C(=O)/C(=C/c1ccc([N+](=O)[O-])o1)O2`, the values for the IC50 in the experiment on Caulobacter vibrioides and with Staphylococcus aureus were 1.26 mM and 0.115 mM, respectively. The corresponding values for `CC(=O)Oc1ccccc1C(=O)/C=C/c1ccc([N+](=O)[O-])o1` are 42.7 mM and 6.92 mM. The corresponding values for `CCCc1ccc2c(c1)C(=O)/C(=C/c1ccc([N+](=O)[O-])o1)O2` are 3.09 mM and 0.447 mM. The corresponding values for `CCc1ccc2c(c1)C(=O)/C(=C/c1ccc([N+](=O)[O-])o1)O2` are 2.75 mM and 0.447 mM.

`O=C(/C=C/c1ccc([N+](=O)[O-])o1)c1ccccc1O`: the IC50 in the experiment on Caulobacter vibrioides was 64.6 mM; with Staphylococcus aureus, 7.24 mM.

As for `CC(=O)Oc1ccc(C)cc1C(=O)/C=C/c1ccc([N+](=O)[O-])o1`, the IC50 in the experiment with Staphylococcus aureus is 4.79 mM. With `O=C1/C(=C/c2ccc([N+](=O)[O-])o2)Oc2ccccc21`, the IC50 in the experiment on Caulobacter vibrioides was 1.29 mM; with Staphylococcus aureus it was 0.302 mM.

Consider `Cc1ccc(O)c(C(=O)/C=C/c2ccc([N+](=O)[O-])o2)c1`, for which, in the experiment on Staphylococcus aureus, the IC50 was 6.61 mM. As to `O=C(/C=C/c1ccc([N+](=O)[O-])o1)c1cc([N+](=O)[O-])ccc1O`, the values for the IC50 in the experiment with Caulobacter vibrioides and in the experiment with Staphylococcus aureus were 14.8 mM and 17 mM, respectively. The corresponding values for `O=C1/C(=C/c2ccc([N+](=O)[O-])o2)Oc2ccc(Br)cc21` are 3.16 mM and 0.661 mM. The corresponding values for `CC(=O)Oc1ccc([N+](=O)[O-])cc1C(=O)/C=C/c1ccc([N+](=O)[O-])o1` are 14.8 mM and 16.2 mM.

Consider `O=C1/C(=C/c2ccc([N+](=O)[O-])o2)Oc2ccc(Cl)cc21`, for which the IC50 in the experiment on Caulobacter vibrioides is 5.25 mM; in the experiment with Staphylococcus aureus it was 0.575 mM. Taken in the same sequence, the figures for `O=C1/C(=C/c2ccc([N+](=O)[O-])o2)Oc2ccc([N+](=O)[O-])cc21` were 11.7 mM and 3.98 mM.
